Converted amounts (≈) assume the structure as drawn.
Columns and labels:
Escherichia coli [1] = assay: Minimal inhibitory concentration against Escherichia coli NIHJ JC-2; susceptible strain; assay type: functional
Procedure, shortened: (§1)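 MIC determined by the microdilution method.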

Staphylococcus aureus [2] = assay: Minimal inhibitory concentration against Staphylococcus aureus FDA 209P; susceptible strain; assay type: functional
Procedure, shortened: (§2)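 MIC determined by the microdilution method against Gram-positive strains, including a susceptible strain and a multidrug-resistant S. aureus strain.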

Staphylococcus aureus [3] = assay: Minimal inhibitory concentration against Staphylococcus aureus KMP9; multidrug resistant strain; assay type: functional; procedure, shortened: as §2
Escherichia coli [4] = assay: Minimal inhibitory concentration against Escherichia coli W3110 delta acrA; A multidrug efflux pump mutant; assay type: functional; procedure, shortened: as §1
Streptococcus pneumoniae [5] = assay: Minimal inhibitory concentration against Streptococcus pneumoniae KT2524 (PRSP); sparfloxacin, clarithromycin, ampicillin resistant strain; assay type: functional
Enterococcus faecium [6] = assay: Minimal inhibitory concentration against Enterococcus faecium KU1778 (VRE); sparfloxacin, clarithromycin, ampicillin, vancomycin resistant strain; assay type: functional
Staphylococcus aureus [7] = assay: Minimal inhibitory concentration against Staphylococcus aureus FDA 209P(MSSA); susceptible strain; assay type: functional
Enterococcus faecium [8] = assay: Minimal inhibitory concentration against Enterococcus faecium ATCC 19434 (VSE); susceptible strain; assay type: functional
Streptococcus pneumoniae [9] = assay: Minimal inhibitory concentration against Streptococcus pneumoniae ATCC 49619 (PSSP); susceptible strain; assay type: functional
Staphylococcus aureus [10] = assay: Minimal inhibitory concentration against Staphylococcus aureus KMP9 (MRSA); sparfloxacin, clarithromycin, ampicillin resistant strain; assay type: functional
DNA gyrase = DNA gyrase (Escherichia coli, UniProt P0AES4+P0AES6); assay: Inhibitory activity against supercoiling activity of DNA gyrase isolated from Escherichia coli; assay type: protein-complex assay
[11] = target: T1, DNA topoisomerase 4 subunit A (Escherichia coli K-12, UniProt P0AFI2); assay: Inhibitory activity against decatenation of DNA topoisomerase IV isolated from Escherichia coli
T1 sequence (P0AFI2 whole entry): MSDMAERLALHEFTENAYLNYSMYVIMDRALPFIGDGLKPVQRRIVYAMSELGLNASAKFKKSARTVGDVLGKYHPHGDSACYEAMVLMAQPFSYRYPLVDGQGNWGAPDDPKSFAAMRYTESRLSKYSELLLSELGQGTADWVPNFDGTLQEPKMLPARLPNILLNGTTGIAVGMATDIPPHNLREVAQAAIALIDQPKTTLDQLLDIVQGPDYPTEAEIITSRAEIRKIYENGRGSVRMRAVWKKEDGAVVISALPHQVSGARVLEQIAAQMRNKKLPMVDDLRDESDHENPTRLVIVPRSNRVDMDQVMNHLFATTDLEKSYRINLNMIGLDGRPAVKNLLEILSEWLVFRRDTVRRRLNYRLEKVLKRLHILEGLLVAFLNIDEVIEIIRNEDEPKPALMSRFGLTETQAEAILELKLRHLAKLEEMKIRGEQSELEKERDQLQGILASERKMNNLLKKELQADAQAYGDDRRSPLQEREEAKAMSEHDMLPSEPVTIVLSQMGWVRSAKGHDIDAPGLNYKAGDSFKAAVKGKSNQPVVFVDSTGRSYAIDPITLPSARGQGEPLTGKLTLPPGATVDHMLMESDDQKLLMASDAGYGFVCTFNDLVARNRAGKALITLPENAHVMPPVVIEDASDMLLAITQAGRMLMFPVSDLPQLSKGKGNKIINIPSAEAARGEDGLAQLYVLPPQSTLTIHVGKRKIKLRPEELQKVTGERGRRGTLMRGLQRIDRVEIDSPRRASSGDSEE

Staphylococcus aureus [12] = assay: 4 Minimal inhibitory concentration against Staphylococcus aureus KMP9; multidrug resistant strain; assay type: functional; procedure, shortened: as §2

SMILES: Clc1ccc(/C=C/c2cc(C3CCNCC3)[nH]n2)cc1Cl
- MIC (Escherichia coli [1]): 8 µg/mL (≈ 24.8 µM)
- MIC (Staphylococcus aureus [2]): 4 µg/mL (≈ 12.4 µM)
- MIC (Staphylococcus aureus [3]): 4 µg/mL (≈ 12.4 µM)
- MIC (Escherichia coli [4]): 4 µg/mL (≈ 12.4 µM)

SMILES: Clc1cccc(Cl)c1CCc1cc(C2CCNCC2)[nH]n1
- MIC (Escherichia coli [1]): 128 µg/mL (≈ 395 µM)
- MIC (Staphylococcus aureus [2]): 32 µg/mL (≈ 98.7 µM)
- MIC (Staphylococcus aureus [3]): 64 µg/mL (≈ 197 µM)
- MIC (Escherichia coli [4]): 64 µg/mL (≈ 197 µM)

SMILES: Clc1cccc(-n2nc(C3CCNCC3)cc2CCc2c(Cl)cccc2Cl)c1
- MIC (Escherichia coli [1]): > 128 µg/mL
- MIC (Staphylococcus aureus [2]): 32 µg/mL (≈ 73.6 µM)
- MIC (Staphylococcus aureus [3]): 32 µg/mL (≈ 73.6 µM)
- MIC (Escherichia coli [4]): 16 µg/mL (≈ 36.8 µM)

SMILES: Clc1cccc(-n2nc(C3CCNCC3)cc2CCc2c[nH]c3ccc(Cl)cc23)c1
- MIC (Streptococcus pneumoniae [5]): 8 µg/mL (≈ 18.2 µM)
- MIC (Enterococcus faecium [6]): 16 µg/mL (≈ 36.4 µM)
- MIC (Escherichia coli [1]): 64 µg/mL (≈ 146 µM)
- MIC (Staphylococcus aureus [2]): 16 µg/mL (≈ 36.4 µM)
- MIC (Staphylococcus aureus [3]): 16 µg/mL (≈ 36.4 µM)
- MIC (Staphylococcus aureus [7]): 16 µg/mL (≈ 36.4 µM)
- MIC (Enterococcus faecium [8]): 16 µg/mL (≈ 36.4 µM)
- MIC (Streptococcus pneumoniae [9]): 16 µg/mL (≈ 36.4 µM)
- MIC (Escherichia coli [4]): 16 µg/mL (≈ 36.4 µM)
- MIC (Staphylococcus aureus [10]): 16 µg/mL (≈ 36.4 µM)

SMILES: Clc1ccc(COc2ccc(/C=C/c3cc(C4CCNCC4)[nH]n3)cc2)cc1Cl
- MIC (Streptococcus pneumoniae [5]): 1 µg/mL (≈ 2.33 µM)
- MIC (Enterococcus faecium [6]): 1 µg/mL (≈ 2.33 µM)
- IC50 (DNA gyrase): 32.4 µM
- IC50 [11]: 64.9 µM
- MIC (Escherichia coli [1]): 4 µg/mL (≈ 9.34 µM)
- MIC (Staphylococcus aureus [2]): 2 µg/mL (≈ 4.67 µM)
- MIC (Staphylococcus aureus [3]): 2 µg/mL (≈ 4.67 µM)
- MIC (Staphylococcus aureus [7]): 2 µg/mL (≈ 4.67 µM)
- MIC (Enterococcus faecium [8]): 2 µg/mL (≈ 4.67 µM)
- MIC (Streptococcus pneumoniae [9]): 2 µg/mL (≈ 4.67 µM)
- MIC (Escherichia coli [4]): 2 µg/mL (≈ 4.67 µM)
- MIC (Staphylococcus aureus [10]): 2 µg/mL (≈ 4.67 µM)

SMILES: Clc1cccc(-n2nc(C3CCNCC3)cc2/C=C/c2ccc(OCc3ccc(Cl)c(Cl)c3)cc2)c1
- MIC (Escherichia coli [1]): 32 µg/mL (≈ 59.4 µM)
- MIC (Staphylococcus aureus [2]): 2 µg/mL (≈ 3.71 µM)
- MIC (Staphylococcus aureus [3]): 4 µg/mL (≈ 7.42 µM)
- MIC (Escherichia coli [4]): 4 µg/mL (≈ 7.42 µM)

SMILES: Clc1cccc(-n2nc(C3CCNCC3)cc2/C=C/c2cc3cc(Cl)ccc3[nH]2)c1
- MIC (Escherichia coli [1]): 16 µg/mL (≈ 36.6 µM)
- MIC (Staphylococcus aureus [2]): 2 µg/mL (≈ 4.57 µM)
- MIC (Staphylococcus aureus [3]): 4 µg/mL (≈ 9.15 µM)
- MIC (Escherichia coli [4]): 4 µg/mL (≈ 9.15 µM)

SMILES: Clc1cccc(Cl)c1/C=C/c1cc(C2CCNCC2)[nH]n1
- MIC (Escherichia coli [1]): > 128 µg/mL
- MIC (Staphylococcus aureus [2]): 128 µg/mL (≈ 397 µM)
- MIC (Staphylococcus aureus [3]): > 128 µg/mL
- MIC (Escherichia coli [4]): > 128 µg/mL

SMILES: Clc1cccc(-n2nc(C3CCNCC3)cc2/C=C/c2c(Cl)cccc2Cl)c1
- MIC (Streptococcus pneumoniae [5]): 4 µg/mL (≈ 9.24 µM)
- MIC (Enterococcus faecium [6]): 8 µg/mL (≈ 18.5 µM)
- MIC (Escherichia coli [1]): 64 µg/mL (≈ 148 µM)
- MIC (Staphylococcus aureus [2]): 4 µg/mL (≈ 9.24 µM)
- MIC (Staphylococcus aureus [3]): 4 µg/mL (≈ 9.24 µM)
- MIC (Staphylococcus aureus [7]): 4 µg/mL (≈ 9.24 µM)
- MIC (Enterococcus faecium [8]): 8 µg/mL (≈ 18.5 µM)
- MIC (Streptococcus pneumoniae [9]): 4 µg/mL (≈ 9.24 µM)
- MIC (Escherichia coli [4]): 4 µg/mL (≈ 9.24 µM)
- MIC (Staphylococcus aureus [10]): 4 µg/mL (≈ 9.24 µM)

SMILES: Clc1cccc(-n2nc(C3CCNCC3)cc2/C=C/c2ccc(Cl)c(Cl)c2)c1
- MIC (Escherichia coli [1]): 16 µg/mL (≈ 37 µM)
- MIC (Staphylococcus aureus [2]): 8 µg/mL (≈ 18.5 µM)
- MIC (Staphylococcus aureus [12]): 4 µg/mL (≈ 9.24 µM)
- MIC (Escherichia coli [4]): 4 µg/mL (≈ 9.24 µM)

SMILES: Clc1cccc(-n2nc(C3CCNCC3)cc2/C=C/c2c[nH]c3ccc(Cl)cc23)c1
- MIC (Streptococcus pneumoniae [5]): 2 µg/mL (≈ 4.57 µM)
- MIC (Enterococcus faecium [6]): 2 µg/mL (≈ 4.57 µM)
- IC50 (DNA gyrase): 18.3 µM
- IC50 [11]: 31.8 µM
- MIC (Escherichia coli [1]): 8 µg/mL (≈ 18.3 µM)
- MIC (Staphylococcus aureus [2]): 1 µg/mL (≈ 2.29 µM)
- MIC (Staphylococcus aureus [3]): 1 µg/mL (≈ 2.29 µM)
- MIC (Staphylococcus aureus [7]): 1 µg/mL (≈ 2.29 µM)
- MIC (Enterococcus faecium [8]): 2 µg/mL (≈ 4.57 µM)
- MIC (Streptococcus pneumoniae [9]): 2 µg/mL (≈ 4.57 µM)
- MIC (Escherichia coli [4]): 4 µg/mL (≈ 9.15 µM)
- MIC (Staphylococcus aureus [10]): 1 µg/mL (≈ 2.29 µM)

SMILES: Cn1cc(/C=C/c2cc(C3CCNCC3)nn2-c2cccc(Cl)c2)c2cc(Cl)ccc21
- MIC (Streptococcus pneumoniae [5]): 1 µg/mL (≈ 2.22 µM)
- MIC (Enterococcus faecium [6]): 1 µg/mL (≈ 2.22 µM)
- IC50 [11]: 35.4 µM
- MIC (Escherichia coli [1]): > 128 µg/mL
- MIC (Staphylococcus aureus [2]): 2 µg/mL (≈ 4.43 µM)
- MIC (Staphylococcus aureus [3]): 2 µg/mL (≈ 4.43 µM)
- MIC (Staphylococcus aureus [7]): 2 µg/mL (≈ 4.43 µM)
- MIC (Enterococcus faecium [8]): 2 µg/mL (≈ 4.43 µM)
- MIC (Streptococcus pneumoniae [9]): 1 µg/mL (≈ 2.22 µM)
- MIC (Escherichia coli [4]): 4 µg/mL (≈ 8.86 µM)
- MIC (Staphylococcus aureus [10]): 2 µg/mL (≈ 4.43 µM)

— ChEMBL document CHEMBL1141057, “Synthesis and antibacterial activity of a novel series of DNA gyrase inhibitors: 5-[(E)-2-arylvinyl]pyrazoles” (Bioorg Med Chem Lett, 2005)
